What all share (type): functional
The subject of one assay is Staphylococcus aureus. Briefly: Antimicrobial activity against Staphylococcus aureus by broth microdilution method. An outline of the steps: (§1)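 Broth microdilution MIC following the NCCLS standard protocol, run in 96-well plates with 0.2 ml Mueller Hinton broth per well. Compounds were serially doubled from 0.5 to […] μg/ml, with ampicillin as reference. Inoculum was set to McFarland 0.5 turbidity, then diluted to about 5 × 10^5 cfu/ml per well. Plates included broth+inoculum and broth-only controls and were incubated overnight at 37 °C.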

In assay [1] the test system is Staphylococcus epidermidis. Briefly: Antimicrobial activity against Staphylococcus epidermidis by broth microdilution method. An outline of the steps: as §1
A general note: Dilution methods test growth across graded concentrations, often in twofold steps.

In the next assay the test system is Pseudomonas aeruginosa. Briefly: Antimicrobial activity against Pseudomonas aeruginosa by broth microdilution method. An outline of the steps: as §1
A further assay concerns Escherichia coli. Briefly: Antimicrobial activity against Escherichia coli by broth microdilution method. An outline of the steps: as §1

In brackets after ≈: the same amount, converted by molar mass.

The term MIC denotes the lowest concentration that inhibits growth of the organism. Low values mean inhibition by little substance, high ones a need for much substance. On to `CCOC(=O)C1=C(N)Oc2ccc(Sc3nc4ccccc4[nH]3)cc2C1c1cccc([N+](=O)[O-])c1` (stereo not given), for which the MIC against Staphylococcus aureus turned out to be 64 µg/mL (≈ 131 µM); in assay [1], 64 µg/mL (≈ 131 µM); in the assay on Pseudomonas aeruginosa it was 32 µg/mL (≈ 65.5 µM); in the assay on Escherichia coli, 32 µg/mL (≈ 65.5 µM).
With `N#CC1=C(N)Oc2ccc(Sc3nc4ccccc4[nH]3)cc2C1c1ccc(Cl)cc1` (stereo not given), the minimum inhibitory concentration (MIC) (in the assay on Staphylococcus aureus; in assay [1]; against Pseudomonas aeruginosa; with Escherichia coli) was 16 µg/mL (≈ 37.1 µM) in each case.
Regarding `CCOC(=O)C1=C(N)Oc2ccc(Sc3nc4ccccc4[nH]3)cc2C1c1cccs1` (stereo not given), the MIC (in the assay on Staphylococcus aureus; in assay [1]; with Pseudomonas aeruginosa; against Escherichia coli) was 125 µg/mL (≈ 278 µM) throughout.
For `CCOC(=O)C1=C(N)Oc2ccc(Sc3nc4cc(OC)ccc4[nH]3)cc2C1c1ccc([N+](=O)[O-])cc1` (stereo not given), the minimal inhibitory concentration (MIC) was found to be 64 µg/mL (≈ 123 µM) against Staphylococcus aureus, 64 µg/mL (≈ 123 µM) in assay [1], 32 µg/mL (≈ 61.7 µM) against Pseudomonas aeruginosa and 64 µg/mL (≈ 123 µM) in the assay with Escherichia coli.
Regarding `N#CC1=C(N)Oc2ccc(Sc3nc4ccccc4s3)cc2C1c1ccc2ccccc2c1` (stereo not given), the minimum inhibitory concentration (MIC) stood at 16 µg/mL (≈ 34.5 µM) with Staphylococcus aureus, 32 µg/mL (≈ 69 µM) in assay [1], 8 µg/mL (≈ 17.3 µM) in the assay on Pseudomonas aeruginosa and 16 µg/mL (≈ 34.5 µM) against Escherichia coli.
For `N#CC1=C(N)Oc2ccc(Sc3nc4ccccc4s3)cc2C1c1cccs1` (stereo not given), the minimum inhibitory concentration (MIC) against Staphylococcus aureus was found to be 2 µg/mL (≈ 4.77 µM); in assay [1], 64 µg/mL (≈ 153 µM); in the assay with Pseudomonas aeruginosa, 32 µg/mL (≈ 76.3 µM); with Escherichia coli, 2 µg/mL (≈ 4.77 µM).
As to `CCOC(=O)C1=C(N)Oc2ccc(Sc3nc4cc(OC)ccc4[nH]3)cc2C1c1ccc2c(c1)OCO2` (stereo not given), the MIC (in the assay with Staphylococcus aureus; in assay [1]; in the assay with Pseudomonas aeruginosa; with Escherichia coli) was 125 µg/mL (≈ 242 µM) each time.
Turning to `N#CC1=C(N)Oc2ccc(Sc3nc4ccccc4s3)cc2C1c1ccc2c(c1)OCO2` (stereo not given), the minimal inhibitory concentration (MIC) against Staphylococcus aureus stood at 8 µg/mL (≈ 17.5 µM); in assay [1], 4 µg/mL (≈ 8.74 µM); in the assay with Pseudomonas aeruginosa it was 8 µg/mL (≈ 17.5 µM); in the assay on Escherichia coli, 1 µg/mL (≈ 2.19 µM).
With `CCOC(=O)C1=C(N)Oc2ccc(Sc3nc4cc(OC)ccc4[nH]3)cc2C1c1cccc([N+](=O)[O-])c1` (stereo not given), the MIC (against Staphylococcus aureus; in assay [1]; in the assay with Pseudomonas aeruginosa; with Escherichia coli) was 125 µg/mL (≈ 241 µM) in each case.
Take `CCOC(=O)C1=C(N)Oc2ccc(Sc3nc4cc(OC)ccc4[nH]3)cc2C1c1ccc(Cl)cc1` (stereo not given): the MIC was 32 µg/mL (≈ 63 µM) against Staphylococcus aureus, 64 µg/mL (≈ 126 µM) in assay [1], 64 µg/mL (≈ 126 µM) against Pseudomonas aeruginosa and 64 µg/mL (≈ 126 µM) in the assay with Escherichia coli.
Take `CCOC(=O)C1=C(N)Oc2ccc(Sc3nc4cc(OC)ccc4[nH]3)cc2C1c1cccs1` (stereo not given): the minimum inhibitory concentration (MIC) (against Staphylococcus aureus; in assay [1]; in the assay with Pseudomonas aeruginosa; against Escherichia coli) was 125 µg/mL (≈ 261 µM) in each case.
In the case of `N#CC1=C(N)Oc2ccc(Sc3nc4ccccc4s3)cc2C1c1ccccc1` (stereo not given), the MIC against Staphylococcus aureus turned out to be 4 µg/mL (≈ 9.67 µM); in assay [1], 8 µg/mL (≈ 19.3 µM); in the assay on Pseudomonas aeruginosa, 32 µg/mL (≈ 77.4 µM); with Escherichia coli it was 16 µg/mL (≈ 38.7 µM).
For the molecule `N#CC1=C(N)Oc2ccc(Sc3nc4ccccc4s3)cc2C1c1cc2ccccc2nc1Cl` (stereo not given), the MIC in the assay on Staphylococcus aureus was 16 µg/mL (≈ 32.1 µM); in assay [1], 64 µg/mL (≈ 128 µM); against Pseudomonas aeruginosa it was 16 µg/mL (≈ 32.1 µM); with Escherichia coli, 16 µg/mL (≈ 32.1 µM).
With `COc1ccc(C2C(C#N)=C(N)Oc3ccc(Sc4nc5ccccc5s4)cc32)cc1` (stereo not given), the MIC with Staphylococcus aureus amounted to 8 µg/mL (≈ 18 µM); in assay [1] it was 16 µg/mL (≈ 36.1 µM); in the assay with Pseudomonas aeruginosa it was 2 µg/mL (≈ 4.51 µM); against Escherichia coli it was 32 µg/mL (≈ 72.1 µM).
The matching figures for `CCOC(=O)C1=C(N)Oc2ccc(Sc3nc4ccccc4[nH]3)cc2C1c1ccc([N+](=O)[O-])cc1` (stereo not given): 16 µg/mL (≈ 32.8 µM), 32 µg/mL (≈ 65.5 µM), 8 µg/mL (≈ 16.4 µM) and 16 µg/mL (≈ 32.8 µM).
On to `CCOC(=O)C1=C(N)Oc2ccc(Sc3nc4ccccc4[nH]3)cc2C1c1ccc(Cl)cc1` (stereo not given), for which the MIC is 32 µg/mL (≈ 66.9 µM) in the assay with Staphylococcus aureus, 64 µg/mL (≈ 134 µM) in assay [1], 8 µg/mL (≈ 16.7 µM) in the assay on Pseudomonas aeruginosa and 64 µg/mL (≈ 134 µM) with Escherichia coli.
For the molecule `N#CC1=C(N)Oc2ccc(Sc3nc4ccccc4s3)cc2C1c1ccc(Cl)cc1` (stereo not given), the MIC was found to be 4 µg/mL (≈ 8.93 µM) with Staphylococcus aureus, 32 µg/mL (≈ 71.4 µM) in assay [1], 16 µg/mL (≈ 35.7 µM) in the assay with Pseudomonas aeruginosa and 32 µg/mL (≈ 71.4 µM) against Escherichia coli.
With `COc1ccc2[nH]c(Sc3ccc4c(c3)C(c3ccc([N+](=O)[O-])cc3)C(C#N)=C(N)O4)nc2c1` (stereo not given), the minimal inhibitory concentration (MIC) with Staphylococcus aureus amounted to 16 µg/mL (≈ 33.9 µM); in assay [1], 16 µg/mL (≈ 33.9 µM); with Pseudomonas aeruginosa, 8 µg/mL (≈ 17 µM); in the assay with Escherichia coli it was 16 µg/mL (≈ 33.9 µM).
Regarding `N#CC1=C(N)Oc2ccc(Sc3nc4ccccc4s3)cc2C1c1c[nH]c2ccccc12` (stereo not given), the minimal inhibitory concentration (MIC) in the assay with Staphylococcus aureus is 2 µg/mL (≈ 4.42 µM); in assay [1], 32 µg/mL (≈ 70.7 µM); in the assay with Pseudomonas aeruginosa it was 16 µg/mL (≈ 35.4 µM); in the assay on Escherichia coli it was 0.5 µg/mL (≈ 1.1 µM).
On the same counts, the results for `COc1ccc2[nH]c(Sc3ccc4c(c3)C(c3cccs3)C(C#N)=C(N)O4)nc2c1` (stereo not given) are 250 µg/mL (≈ 578 µM), 250 µg/mL (≈ 578 µM), 125 µg/mL (≈ 289 µM) and 125 µg/mL (≈ 289 µM).
